Rows were chosen to be rich in hits. Some 2.3% of all compounds tested hit in one or more screens of this group.
STAT3 activator = STAT3 signaling activation; AID 871; activation (% of control), % at 5.6 µM; U3A cells, IL-6 STAT3-luciferase reporter, luminescence; 100% = signal with IL-6 EC80 alone; hit rate 0.91% among 190,000;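 active = activation above the screen-wide mean of compound activation plus 3 SD, cut at about 130% in these data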;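 also: 0% = background luminescence of wells with medium and substrate only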
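Assay system – human STAT1-deficient U3A cells with stable STAT3-luciferase reporter · Also added – IL-6 (33 ng/mL) · Schedule – compound 1 h, then IL-6 6 h at 37 °C · Technique – reporter luminescence signal · Evaluation – % activation versus median of IL-6-stimulated wells · Benchmarks – IL-6-only wells as 100% reference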
TRAIL sens C8 = sensitizes caspase-8 expressing cells to TRAIL; NB7+C8 cells + TRAIL, ATPlite viability luminescence; inhibition (viability loss, TRAIL sensitization), % at 10 µM; hit rate 1% among 360,000; AID 624354;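 active = compounds causing at least 50% loss of cell viability in the single-dose screen, relative to plate controls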
PPC-1+TRAIL kill = compounds killing PPC-1 cancer cells with TRAIL present (potentiator screen, no TRAIL-free arm) | PPC-1 cells + TRAIL, ATPLite viability luminescence | cell killing (% activity), % at 4 µM or 5 µM | hit rate 0.41% among 220,000 | AID 1443;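 active = cell killing above 50% in the first pass at 4 µM, then a duplicate retest at 5 µM averaging 50% or more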;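 also: plate controls were cells with TRAIL plus DMSO for no effect and medium-only wells lacking cells for full effect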
STAT1 blocker = STAT1 signaling inhibition; NIH 3T3 STAT1-luciferase reporter, IFN-gamma, luminescence; inhibition, % at 5.5 µM; AID 920; hit rate 0.35% among 200,000;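 active = inhibition above a set limit, the mean inhibition across all tested compounds plus 3 SD, cut at about 34% in these data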;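 also: 0% = IFN-gamma with DMSO and 100% = IFN-gamma with 300 µM nifuroxazide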
STAT3 inh-1 = STAT3 signaling inhibition; inhibition, % at 5.5 µM; AID 862; U3A cells, IL-6 STAT3-luciferase reporter, luminescence; host cell line lacks STAT1; hit rate 0.89% among 190,000;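 active = inhibition above the mean inhibition across all screened compounds plus 3 SD, cut at about 44% in these data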;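 also: 0% = DMSO only wells and 100% = 100 µM nifuroxazide control wells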
HSP90 inh = blocks HSP90-mediated luciferase refolding in reticulocyte lysate; Rabbit reticulocyte lysate, luciferase refolding luminescence, 3 h; inhibition, % at 5.6 µM; hit rate 0.91% among 290,000; AID 1789;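 active = inhibition above the screen-wide mean plus 3 SD, computed separately per campaign, cut at about 16% in these data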;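 also: 0% = DMSO wells and 100% = 60 µM geldanamycin wells; inhibitors lower the luminescence because luciferase stays unfolded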
STAT3 inh-2 = confirmation of STAT3 signaling inhibitors; shares compounds with STAT3 inh-1; U3A cells, IL-6 STAT3 luciferase reporter, luminescence; cell line lacks STAT1; inhibition, % at 5.7 µM; hit rate 45% among 1,200; AID 1265;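 active = inhibition above the hit cutoff computed for the primary STAT3 screen, cut at about 44% in these data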;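 also: 0% = IL-6 plus DMSO and 100% = IL-6 plus nifuroxazide control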
NFkB inh 2 = counter-screen for STAT3 inhibitors: NF-kappaB inhibition; shares compounds with STAT3 inh-1; HEK293T NF-kB luciferase reporter, TNF-alpha induced; inhibition, % at 5.7 µM; hit rate 36% among 1,200;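 active = inhibition above the mean of solvent-only control wells plus 3 SD, cutoff set per campaign, cut at about 13% in these data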;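 also: 0% = TNF-alpha with DMSO and 100% = TNF-alpha with MG high control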
STAT1 inh STAT3c = STAT1 inhibition in STAT3 inhibitor counter-screen; shares compounds with STAT3 inh-1; NIH 3T3 STAT1-luciferase reporter, IFN-gamma induced, luminescence; inhibition, % at 5.7 µM; hit rate 27% among 1,200;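 active = inhibition above the mean plus 3 SD of solvent-only control wells, limit set per screening run, cut at about 16% in these data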;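 also: 0% = DMSO with IFN-gamma and 100% = nifuroxazide control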
PPC1 cytotox = kills PPC-1 cells; shares compounds with PPC-1+TRAIL kill; PPC-1 viability, ATPlite luminescence, overnight; cytotoxicity, % at 5 µM; hit rate 50% among 1,200; AID 1447;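 active = reconfirmed compounds whose average cytotoxicity reaches 50% or more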;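 also: 0% = DMSO-treated cells and 100% = wells holding medium but no cells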
HSP90 inh confirm = HSP90 inhibition, confirmation assay; shares compounds with HSP90 inh; rabbit reticulocyte lysate, luciferase refolding luminescence, 3 h; inhibition, % at 5.9 µM; hit rate 64% among 2,300; in the data active = inhibition above about 18%;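 also: 0% = vehicle wells and 100% = reference inhibitor wells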
FLuc counter = counter-screen for HSP90 inhibitors: inhibitors of firefly luciferase. shares compounds with HSP90 inh. purified native firefly luciferase, luminescence. inhibition, % at 5.9 µM. hit rate 48% among 2,300. AID 1847;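 active = inhibition above the mean inhibition of all tested sample wells plus 3 SD, cut at about 10% in these data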;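 also: 0% = DMSO with luciferase and 100% = wells lacking luciferase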
Target sequence (P08659 whole entry, looked up): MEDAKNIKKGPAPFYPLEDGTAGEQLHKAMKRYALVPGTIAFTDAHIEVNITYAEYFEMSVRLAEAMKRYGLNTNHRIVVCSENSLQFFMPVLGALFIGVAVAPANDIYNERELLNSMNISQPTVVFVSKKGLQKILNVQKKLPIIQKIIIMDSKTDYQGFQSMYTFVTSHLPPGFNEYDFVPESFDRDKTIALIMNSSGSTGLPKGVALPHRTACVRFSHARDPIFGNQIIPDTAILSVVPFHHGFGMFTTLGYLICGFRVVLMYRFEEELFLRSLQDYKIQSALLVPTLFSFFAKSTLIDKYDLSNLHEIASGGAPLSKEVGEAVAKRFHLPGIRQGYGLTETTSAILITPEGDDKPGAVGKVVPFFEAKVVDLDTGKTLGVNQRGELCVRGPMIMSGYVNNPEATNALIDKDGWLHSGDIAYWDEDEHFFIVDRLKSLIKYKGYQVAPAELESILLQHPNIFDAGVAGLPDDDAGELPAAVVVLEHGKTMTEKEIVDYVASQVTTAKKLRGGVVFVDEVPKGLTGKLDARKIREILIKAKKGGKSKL
* hit, by the source's call; . = no result shown.

SMILES | STAT3 activator | TRAIL sens C8 | PPC-1+TRAIL kill | STAT1 blocker | STAT3 inh-1 | HSP90 inh | STAT3 inh-2 | NFkB inh 2 | STAT1 inh STAT3c | HSP90 inh confirm | FLuc counter | others
CCN(CC)C(=O)c1ccc(-c2ccccc2)cc1 | 89 | 11 | -2 | -12 | 16 | -4 | . | . | . | . | .
Cc1ccc(NC(=O)N2CCc3ccccc32)cc1C | 50 | 66* | 55* | 7 | 62* | 18* | 14 | -26 | -143 | 37* | 17* | PPC1 cytotox=59*
Cc1cc(NC(=O)COC(=O)C2CCN(S(=O)(=O)c3cccc(Cl)c3Cl)CC2)no1 | 95 | -7 | -26 | 4 | 10 | 6 | . | . | . | . | .
Cc1nc2c(-c3ccccc3)c(C)nn2c(N)c1-c1ccccc1 | 94 | 44 | 19 | -65 | 10 | -1 | . | . | . | . | .
O=C(NCc1ccccc1)c1cccc(COc2ccc3c(c2)CCC3)c1 | 52 | 20 | 6 | 15 | 56* | 36* | 45* | 34* | 27* | 45* | 45*
CCOc1ccc(CN2CCN(Cc3c(C)nn(CC)c3C)CC2CCO)cc1 (stereo not given) | . | 14 | -42 | . | . | 1 | . | . | . | . | .
CCC(=O)Nc1cccc(C2=NOC3(C2)C[C@@H](C(N)=O)N(C(=O)C2(C)CC2)C3)c1 (stereo not given in full) | . | 2 | 9 | . | . | . | . | . | . | . | .
CCOc1ccc(C(=O)NNC(=O)CN2C(=O)NC3(CCCC3)C2=O)cc1 | . | -17 | . | . | . | . | . | . | . | . | .
N#CCCN(CCC#N)C(=O)c1ccc2c(c1)OCO2 | 99 | -10 | 29 | 4 | 3 | 2 | . | . | . | . | .
CCOc1ccc(C(=O)NCCc2ccccc2)cc1 | 53 | 41 | 43 | 5 | 55* | 23* | 31 | 8 | -49 | 66* | 55*
CCN(CC)c1ccc2cc(NC(=O)CCC(=O)O)c(=O)oc2c1 | 45 | 27 | 25 | 26 | 70* | 33* | 65* | 29* | 28* | 36* | -31
O=C(Nc1ccc2c(c1)OCCO2)c1cc2ccccc2o1 | 47 | 79* | 57* | 19 | 66* | 24* | 21 | -26 | -114 | 39* | 26* | PPC1 cytotox=56*
Oc1c(C=Nc2ccccc2)sc2ccccc12 | 48 | 17 | . | -20 | 66* | 38* | -16 | -29 | -21 | 84* | 80*
O=C(NCCc1ccccc1)c1ccc2nccnc2c1 | 56 | 36 | . | 20 | 54* | 40* | 16 | -9 | -68 | 52* | 41*
O=C(CCN1CCN(CCO)CC1)Nc1ccc(F)c(F)c1 | 99 | -6 | -1 | 2 | 7 | 0 | . | . | . | . | . | PPC1 cytotox=5
Oc1ccccc1-c1cc(-c2ccc3c(c2)OCCO3)n[nH]1 | 57 | 53* | 43 | -14 | 55* | 21* | 21 | -44 | -29 | 38* | 35*
CCCn1c(NC(=O)C2CCN(S(=O)(=O)c3cccs3)CC2)nc2ccccc21 | 80 | 34 | 11 | 18 | 28 | 3 | . | . | . | . | . | PPC1 cytotox=10
O=C(Nc1ccc(Cl)cc1)Nc1ccccc1C(=O)O | 50 | 75* | . | 25 | 62* | 27* | 9 | -4 | -68 | 46* | 43*
COc1cc(NC(=O)c2ccc(F)cc2)c(OC)cc1Cl | 121 | -20 | 19 | 6 | -21 | 4 | . | . | . | . | .
Cc1cccc(NC(=O)c2ccc3c(Cl)c4c(nc3c2)CCCC4)n1 | 51 | 70* | 36 | -52 | 64* | 17* | 25 | -7 | -112 | 58* | 47*
CC(C)C(=O)Nc1ccc(-c2nc3cccnc3o2)cc1 | 61 | 47 | 37 | -51 | 48* | 26* | 15 | -34 | -90 | 30* | 7
O=C(Nc1ccc2c(c1)OCCO2)Nc1ccc2c(c1)OCO2 | 58 | 83* | 73* | 30 | 54* | 19* | 4 | -17 | -95 | 41* | 30* | PPC1 cytotox=73*
Nc1nc2ccccc2n1C(=O)c1ccc(F)cc1 | 45 | 81* | 50* | 19 | 68* | 40* | 39 | -3 | -66 | 54* | 35* | PPC1 cytotox=50
Cc1ccc2nc(-c3cccc(N)c3)oc2c1 | 57 | 74* | 76* | 20 | 55* | 23* | 17 | -10 | -110 | 67* | 64* | PPC1 cytotox=75*
CC(C)c1ccc(S(=O)(=O)N2CCN(CC(=O)c3ccc(O)c(O)c3)CC2)cc1 | . | 14 | . | . | . | -1 | . | . | . | . | .
SMILES | STAT3 activator | TRAIL sens C8 | PPC-1+TRAIL kill | STAT1 blocker | STAT3 inh-1 | HSP90 inh | STAT3 inh-2 | NFkB inh 2 | STAT1 inh STAT3c | HSP90 inh confirm | FLuc counter | others
CNc1nnc(-c2ccc(N(C)C)cc2)s1 | 57 | 73* | 60* | 15 | 53* | 20* | 19 | -10 | -57 | 47* | 37*
Cc1cc(/C=C(/C#N)c2nc3ccccc3[nH]2)c(C)n1-c1cccc([N+](=O)[O-])c1 | 91 | 18 | 6 | -3 | 17 | 0 | . | . | . | . | .
O=c1c2sc(-c3ccccc3)cc2nc2n1CCC2 | 61 | 54* | 12 | -7 | 49* | 24* | 33 | -11 | -76 | 48* | 32*
Nc1nc2ccccc2n1C(=O)c1ccccc1 | 45 | 77* | 62* | 28 | 67* | 27* | 31 | -4 | -71 | 59* | 42* | PPC1 cytotox=62*
O=C(NC1=NCCS1)c1cc2ccccc2o1 | 50 | 58* | 58* | 4 | 64* | 34* | 27 | -10 | -72 | 56* | 47* | PPC1 cytotox=51*
Cc1ccc(/C=N\Nc2nc3ccc(Cl)cc3[nH]2)o1 | 95 | 9 | 7 | -40 | 12 | -7 | . | . | . | . | . | PPC1 cytotox=10
CCn1c(SC)nc2c(c1=O)SC(C)C2 (stereo not given) | 92 | -3 | 3 | 3 | 15 | 0 | . | . | . | . | . | PPC1 cytotox=4
Cc1ccc(C(=O)CSc2cnc3ccccc3n2)cc1C | 56 | 4 | 9 | -20 | 54* | 37* | -30 | -19 | -44 | 47* | 29*
Cn1cc([N+](=O)[O-])c(C(=O)Nc2nccs2)n1 | 82 | -1 | -8 | 0 | 24 | 5 | . | . | . | . | .
N#CC1(NC(=O)COC(=O)c2ccccc2[N+](=O)[O-])CCCCC1 | . | -7 | . | . | . | . | . | . | . | . | .
O=C(COC(=O)c1cc(-c2ccccc2)nc2ccccc12)Nc1ccc2c(c1)OCO2 | 73 | -1 | 19 | 5 | 35 | -1 | . | . | . | . | .
COc1ccc(C)c2sc(N(CCN(C)C)C(=O)/C=C/c3cccs3)nc12 | . | -2 | . | . | . | -1 | . | . | . | . | .
CCC(=O)Nc1ccc2oc(-c3cccc(C)c3)nc2c1 | 50 | 60* | 45 | -3 | 64* | 24* | 25 | -19 | -110 | 40* | 35*

Bioassay records from PubChem BioAssay.
